According to ChEMBL document CHEMBL1914373, “Synthesis and biological evaluation of novel dimethyl[1,1'-biphenyl]-2,2'-dicarboxylate derivatives containing thiazolidine-2,4-dione for the treatment of concanavalin A-induced acute liver injury of BALB/c mice” (2011):
Calls of active or inactive are those of the source. The rule behind the calls is not given here.

Assays:
RAW264.7 = assay: Antiinflammatory activity in LPS-stimulated mouse RAW264.7 cells assessed as inhibition of LPS-induced NO production after 22 hrs by Griess reaction; format: functional, cell-based
Summary of the method: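 RAW 264.7 macrophages grown in RPMI 1640, 37 °C, 5% CO2; seeded 1 × 10^4/well, cultured 24 h, then exposed to LPS with or without compounds at a range of concentrations for 22 h. Supernatant mixed 1:1 with Griess reagent, 10 min at room temperature, A540 read; nitrite quantified against sodium nitrite standards in RPMI 1640. Three independent experiments.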

Mus musculus [1] = assay: Hepatoprotective activity in BALB/c mouse hepatitis model assessed as reduction in concanavalin A-induced increase in serum AST level at 50 mg/kg, […] relative to control; format: functional; set-up: scale not given: the % may be the effect or the level left; settings: route oral
Mus musculus [2] = assay: Antiinflammatory activity in ICR mouse assessed as reduction in carrageenan-induced paw edema at 50 mg/kg, po administered 30 mins before carrageenan challenge measured at 3 hr post challenge; format: functional; set-up: scale not given: the % may be the effect or the level left
Mus musculus [3] = assay: Antiinflammatory activity in po dosed ICR mouse assessed as reduction in carrageenan-induced paw edema administered 30 mins before carrageenan challenge measured up to 5 hrs; format: functional, organism-based
Mus musculus [4] = assay: Hepatoprotective activity in BALB/c mouse hepatitis model assessed as reduction in concanavalin A-induced increase in serum ALT level at 50 mg/kg, […] relative to control; format: functional; set-up: scale not given: the % may be the effect or the level left; settings: route oral
Rattus norvegicus [5] = assay: Hepatoprotective activity […] assessed as reduction in concanavalin A-induced inflammatory cells infiltration at 50 mg/kg, po administered before concanavalin A challenge by hematoxylin and eosin staining-based histopathology analysis; format: functional, organism-based; set-up: dose 50 mg/kg
Rattus norvegicus [6] = assay: Hepatoprotective activity […] assessed as decrease in liver lesions at 50 mg/kg, po administered before concanavalin A challenge by hematoxylin and eosin staining-based histopathology analysis; format: functional, organism-based; set-up: dose 50 mg/kg
Rattus norvegicus [7] = assay: Hepatoprotective activity […] assessed as reduction in necrosis in liver lobules at 50 mg/kg, po administered before concanavalin A challenge by hematoxylin and eosin staining-based histopathology analysis; format: functional, organism-based; set-up: dose 50 mg/kg

Compound	inhibition (RAW264.7)	other results
COC(=O)c1cc(OC)c2c(c1-c1c(C(=O)Oc3ccc(/C=C4\SC(=O)NC4=O)cc3OC)cc(OC)c3c1OCO3)OCO2	Active	–
COC(=O)c1cc(OC)c2c(c1-c1c(C(=O)Oc3cc(/C=C4/SC(=O)NC4=O)ccc3OC)cc(OC)c3c1OCO3)OCO2	Active	–
COC(=O)c1cc(OC)c2c(c1-c1c(C(=O)Oc3ccc(/C=C4\SC(=O)NC4=O)cc3)cc(OC)c3c1OCO3)OCO2	Active	Activity (Mus musculus [1]): 69.12%; Activity (Mus musculus [2]): 54.88%; Activity (Mus musculus [3]): Dose-dependent effect; Activity (Mus musculus [4]): 94.96%; Activity (Rattus norvegicus [5]): Active; Activity (Rattus norvegicus [6]): Active; Activity (Rattus norvegicus [7]): Active
COC(=O)c1cc(OC)c2c(c1-c1c(C(=O)OC)cc(OC)c3c1OCO3)OCO2 [BIFENDATE]	–	Activity (Mus musculus [1]): 50.62%; Activity (Mus musculus [2]): 20.98%; Activity (Mus musculus [4]): 44.58%
COC(=O)c1cc(OC)c2c(c1-c1c(C(=O)Oc3c(Br)cc(Br)cc3/C=C3/SC(=O)NC3=O)cc(OC)c3c1OCO3)OCO2	Active	–
COC(=O)c1cc(OC)c2c(c1-c1c(C(=O)Oc3ccccc3/C=C3/SC(=O)NC3=O)cc(OC)c3c1OCO3)OCO2	Active	–
COC(=O)c1cc(OC)c2c(c1-c1c(C(=O)Oc3ccc(/C=C4\SC(=O)NC4=O)cc3F)cc(OC)c3c1OCO3)OCO2	Active	–
COC(=O)c1cc(OC)c2c(c1-c1c(C(=O)Oc3ccc(Cl)cc3/C=C3/SC(=O)NC3=O)cc(OC)c3c1OCO3)OCO2	Dose-dependent effect	–
COC(=O)c1cc(OC)c2c(c1-c1c(C(=O)Oc3ccc(/C=C4\SC(=O)NC4=O)cc3Br)cc(OC)c3c1OCO3)OCO2	Active	–
CCOc1cc(/C=C2\SC(=O)NC2=O)ccc1OC(=O)c1cc(OC)c2c(c1-c1c(C(=O)OC)cc(OC)c3c1OCO3)OCO2	Active	–
COC(=O)c1cc(OC)c2c(c1-c1c(C(=O)Oc3c(Cl)cc(Cl)cc3/C=C3/SC(=O)NC3=O)cc(OC)c3c1OCO3)OCO2	Active	–
COC(=O)c1cc(OC)c2c(c1-c1c(C(=O)Oc3c(OC)cc(/C=C4\SC(=O)NC4=O)cc3OC)cc(OC)c3c1OCO3)OCO2	Active	–
COC(=O)c1cc(OC)c2c(c1-c1c(C(=O)Oc3cccc(/C=C4/SC(=O)NC4=O)c3)cc(OC)c3c1OCO3)OCO2	Active	–
